Laboratory results from ChEMBL document CHEMBL5154792, “A New Amino Acid for Improving Permeability and Solubility in Macrocyclic Peptides through Side Chain-to-Backbone Hydrogen Bonding” (J Med Chem, 2022).
≈ marks a conversion by molar mass, not a printed value.

Tests used:
[1] = Thermodynamic solubility of the compound at pH 7.4 after 24 hrs by UPLC-MS analysis; format: physicochemical; settings: buffer, read-out: Therm_solubility
How it was run: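 10 mM DMSO stocks were dried down, redissolved in PBS pH 7.4 (maximum 2 mM), sonicated 1 h, then gently agitated ~24 h at 37 °C. Filtered through 0.7 µm glass fiber, diluted up to 40-fold in MeCN and quantified by UPLC-MS against standard curves (50 µM to 0.1 µM in DMSO).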

[2] = Apparent permeability of the compound after 15 hrs by UPLC-MS based PAMPA; format: ADME; settings: for Papp at 15 h: PAMPA; for Papp: pampa, 15 h
How it was run: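 Donor: 2 µM peptide in PBS pH 7.4 with 5% DMSO final. Acceptor: 5% DMSO in PBS. Membrane of 1% (w/v) soybean lecithin in n-dodecane. Incubated ~15 h at room temperature (exact time recorded) in a humidified sealed chamber. Donor and acceptor wells quantified by UPLC-MS in quadruplicate. Papp derived from %T (acceptor vs theoretical equilibrium) using membrane area 240 mm2.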

Compound	solubility thermodynamic at 24 h [1]	Papp at 15 h [2]	Papp [2]
CC(C)C[C@H]1NC(=O)[C@H]2CCCN2C(=O)[C@H](CCC(=O)N2CCCC2)NC(=O)[C@@H](CC(C)C)NC(=O)[C@@H](CC(C)C)NC(=O)[C@@H](CC(C)C)NC1=O	560 µM (≈ 410 µg/mL)	1.5 ×10⁻⁶ cm/s	
CC(C)C[C@@H]1NC(=O)[C@@H](CCC(=O)N2CCCC2)NC(=O)[C@H](CC(C)C)NC(=O)[C@@H](CC(C)C)NC(=O)[C@H]2CCCN2C(=O)[C@H](CC(C)C)NC1=O	580 µM (≈ 425 µg/mL)	0.14 ×10⁻⁶ cm/s	
CC(C)C[C@@H]1NC(=O)[C@@H](CCC(=O)N2CCCC2)NC(=O)[C@@H](CC(C)C)NC(=O)[C@@H](CC(C)C)NC(=O)[C@@H](CC(C)C)NC(=O)[C@H]2CCCN2C1=O	550 µM (≈ 403 µg/mL)	0.13 ×10⁻⁶ cm/s	
CC(C)C[C@@H]1NC(=O)[C@@H](CC(C)C)NC(=O)[C@@H](CCC(=O)N2CCCC2)NC(=O)[C@@H](CC(C)C)NC(=O)[C@H]2CCCN2C(=O)[C@H](CC(C)C)NC1=O	550 µM (≈ 403 µg/mL)	0.66 ×10⁻⁶ cm/s	
CC(C)C[C@@H]1NC(=O)[C@@H](CC(C)C)NC(=O)[C@@H](CC(C)C)NC(=O)[C@@H](CCC(=O)N2CCCC2)NC(=O)[C@H]2CCCN2C(=O)[C@H](CC(C)C)NC1=O	640 µM (≈ 468 µg/mL)		1.7 10^-6 cm/s
CC(C)C[C@@H]1NC(=O)[C@@H](CC(C)C)NC(=O)[C@@H](CCC(=O)N2CCCC2)NC(=O)[C@@H](CC(C)C)NC(=O)[C@@H](CC(C)C)NC(=O)[C@H]2CCCN2C1=O	460 µM (≈ 337 µg/mL)	1.3 ×10⁻⁶ cm/s	
CC(C)C[C@@H]1NC(=O)[C@@H](CC(C)C)NC(=O)[C@H](CC(C)C)NC(=O)[C@@H](CC(=O)N2CCCC2)NC(=O)[C@H]2CCCN2C(=O)[C@H](CC(C)C)NC1=O	670 µM (≈ 481 µg/mL)	0.56 ×10⁻⁶ cm/s	
CC(C)C[C@@H]1NC(=O)[C@@H](CCC(=O)N2CCCC2)NC(=O)[C@@H](CC(C)C)NC(=O)[C@@H](CC(C)C)NC(=O)[C@H]2CCCN2C(=O)[C@H](CC(C)C)NC1=O	580 µM (≈ 425 µg/mL)	0.3 ×10⁻⁶ cm/s	
CC(C)C[C@@H]1NC(=O)[C@@H](CC(C)C)NC(=O)[C@H](CC(C)C)NC(=O)[C@@H](CC(C)C)NC(=O)[C@H]2CCCN2C(=O)[C@H](CCC(=O)N2CCCC2)NC1=O	600 µM (≈ 439 µg/mL)	0.18 ×10⁻⁶ cm/s	
CC(C)C[C@@H]1NC(=O)[C@@H](CC(C)C)NC(=O)[C@@H](CC(C)C)NC(=O)[C@@H](CC(C)C)NC(=O)[C@@H](CCC(=O)N2CCCC2)NC(=O)[C@H]2CCCN2C1=O	610 µM (≈ 447 µg/mL)		0.56 10^-6 cm/s
CC(C)C[C@@H]1NC(=O)[C@@H](CC(C)C)NC(=O)[C@H](CC(C)C)NC(=O)[C@@H](CCC(=O)N2CCCC2)NC(=O)[C@H]2CCCN2C(=O)[C@H](CC(C)C)NC1=O	730 µM (≈ 534 µg/mL)		1.5 10^-6 cm/s
CC(C)C[C@@H]1NC(=O)[C@@H](CC(C)C)NC(=O)[C@@H](CC(C)C)NC(=O)[C@@H](CCC(=O)N2CCCC2)NC(=O)[C@@H](CC(C)C)NC(=O)[C@H]2CCCN2C1=O	450 µM (≈ 329 µg/mL)	1.1 ×10⁻⁶ cm/s	
CC(C)C[C@@H]1NC(=O)[C@@H](CC(C)C)NC(=O)[C@H](CCC(=O)N2CCCC2)NC(=O)[C@@H](CC(C)C)NC(=O)[C@H]2CCCN2C(=O)[C@H](CC(C)C)NC1=O	140 µM (≈ 102 µg/mL)	0.23 ×10⁻⁶ cm/s	
CC(C)C[C@@H]1NC(=O)[C@@H](CC(C)C)NC(=O)[C@@H](CC(C)C)NC(=O)[C@@H](CC(C)C)NC(=O)[C@H]2CCCN2C(=O)[C@H](CCC(=O)N2CCCC2)NC1=O	720 µM (≈ 527 µg/mL)	0.66 ×10⁻⁶ cm/s	

Second part, the compound after the results:

solubility thermodynamic at 24 h [1]	Papp at 15 h [2]	Papp [2]	Compound
16 µM (≈ 10.6 µg/mL)		8.1 10^-6 cm/s	CC(C)C[C@@H]1NC(=O)[C@@H](CC(C)C)NC(=O)[C@@H](CC(C)C)NC(=O)[C@@H](CC(C)C)NC(=O)[C@H]2CCCN2C(=O)[C@H](CC(C)C)NC1=O
710 µM (≈ 492 µg/mL)	2 ×10⁻⁶ cm/s		COC(=O)CC[C@H]1NC(=O)[C@H]2CCCN2C(=O)[C@H](CC(C)C)NC(=O)[C@H](CC(C)C)NC(=O)[C@@H](CC(C)C)NC(=O)[C@H](CC(C)C)NC1=O
1120 µM (≈ 775 µg/mL)	0.28 ×10⁻⁶ cm/s		CC(C)C[C@@H]1NC(=O)[C@@H](CC(C)C)NC(=O)[C@H](CC(C)C)NC(=O)[C@@H](CC(=O)N(C)C)NC(=O)[C@H]2CCCN2C(=O)[C@H](CC(C)C)NC1=O
240 µM (≈ 159 µg/mL)		5.3 10^-6 cm/s	CC(C)C[C@@H]1NC(=O)[C@@H](CC(C)C)NC(=O)[C@@H](CC(C)C)NC(=O)[C@@H](CC(C)C)NC(=O)[C@@H](CC(C)C)NC(=O)[C@H]2CCCN2C1=O
1660 µM (≈ 1170 µg/mL)	0.7 ×10⁻⁶ cm/s		CC(C)C[C@@H]1NC(=O)[C@@H](CC(C)C)NC(=O)[C@H](CC(C)C)NC(=O)[C@@H](CCC(=O)N(C)C)NC(=O)[C@H]2CCCN2C(=O)[C@H](CC(C)C)NC1=O
510 µM (≈ 373 µg/mL)	0.32 ×10⁻⁶ cm/s		CC(C)C[C@@H]1NC(=O)[C@H](CCC(=O)N2CCCC2)NC(=O)[C@@H](CC(C)C)NC(=O)[C@@H](CC(C)C)NC(=O)[C@@H](CC(C)C)NC(=O)[C@H]2CCCN2C1=O
63 µM (≈ 41.8 µg/mL)		8 10^-6 cm/s	CC(C)C[C@@H]1NC(=O)[C@@H](CC(C)C)NC(=O)[C@H](CC(C)C)NC(=O)[C@@H](CC(C)C)NC(=O)[C@H]2CCCN2C(=O)[C@H](CC(C)C)NC1=O
550 µM (≈ 403 µg/mL)	0.28 ×10⁻⁶ cm/s		CC(C)C[C@@H]1NC(=O)[C@@H](CC(C)C)NC(=O)[C@H]2CCCN2C(=O)[C@H](CC(C)C)NC(=O)[C@H](CCC(=O)N2CCCC2)NC(=O)[C@@H](CC(C)C)NC1=O
